Data set [1] deals with Rattus norvegicus. Briefly: Acute toxicity in albino Sprague-Dawley rat pilocarpine-induced status prevention model at 300 mg/kg, ip measured 0.25 hrs post pilocarpine challenge. It counts as organism-based. Details: dose 300 mg/kg, route intraperitoneal. As to conditions: in vivo. In outline: (§1)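 Acute motor-impairment screen in the PISP programme, using male Sprague Dawley rats. Compound was suspended in 0.5% methyl cellulose and given i.p. at 100, 300 or 600 mg/kg. Two rats were used per dose. Behaviour was closely observed and recorded over a 4 h period at 0.25, 0.5, 1.0, 2.0 and 4.0 h. The result is scored as number toxic over number tested.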

The test system of data set [2] is Rattus norvegicus. Nature of the data set: Acute toxicity in albino Sprague-Dawley rat pilocarpine-induced status prevention model at 600 mg/kg, ip measured 1 hr post pilocarpine challenge. Conditions: in vivo. Details: dose 600 mg/kg, route intraperitoneal. The class given is organism-based. In outline: as §1
Data set [3] relates to Rattus norvegicus. Nature of the data set: Acute toxicity in albino Sprague-Dawley rat pilocarpine-induced status prevention model at 100 mg/kg, ip measured 1 hr post pilocarpine challenge. The class given is organism-based. Details: dose 100 mg/kg, route intraperitoneal. Conditions: in vivo. An outline of the steps:
as §1

For data set [4], the system named is Mus musculus. Briefly: Neurotoxicity in albino CF-1 mouse assessed as minimum motor impairment at 300 mg/kg, ip after 0.5 hrs by rotarod test. Details: dose 300 mg/kg, route intraperitoneal. Conditions: in vivo. The class given is toxicity, organism-based. An outline of the steps: (§2)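 Minimal motor impairment assessed in male CF-1 albino mice (18–25 g) at 0.5 and 4 h after i.p. doses of 30, 100 and 300 mg/kg, given in 0.5% methyl cellulose. Minimum dose toxic in half or more of mice recorded.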
(In the rotarod test animals must keep their balance on a rotating rod.)

For data set [5], the system named is Rattus norvegicus. Nature of the data set: Acute toxicity in albino Sprague-Dawley rat pilocarpine-induced status prevention model at 100 mg/kg, ip measured 4 hrs post pilocarpine challenge. It counts as organism-based. Details: dose 100 mg/kg, route intraperitoneal. As to conditions: in vivo. In outline:
as §1

Data set [6] deals with Rattus norvegicus. Nature of the data set: Acute toxicity in albino Sprague-Dawley rat pilocarpine-induced status prevention model at 300 mg/kg, ip measured 4 hrs post pilocarpine challenge. The class given is organism-based. Details: dose 300 mg/kg, route intraperitoneal. As to conditions: in vivo. In outline:
as §1

Data set [7] deals with Rattus norvegicus. Briefly: Acute toxicity in albino Sprague-Dawley rat pilocarpine-induced status prevention model at 300 mg/kg, ip measured 1 hr post pilocarpine challenge. Conditions: in vivo. Details: dose 300 mg/kg, route intraperitoneal. It counts as organism-based. An outline of the steps: as §1
Data set [8] is described as follows: Octanol-phosphate buffer partition coefficient, log P of the compound at 5 mg after 24 hrs by UV spectroscopic analysis. The class given is physicochemical. An outline of the steps: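 5 mg compound added to 10 mL octanol plus 10 mL phosphate buffer in a stoppered tube. Mixture shaken mechanically 24 h at room temperature, then left 6 h in a separating funnel to equilibrate.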

Data set [9] relates to Mus musculus. Nature of the data set: Neurotoxicity in albino CF-1 mouse assessed as minimum motor impairment at 300 mg/kg, ip after 4 hrs by rotarod test. The class given is toxicity, organism-based. Details: dose 300 mg/kg, route intraperitoneal. Conditions: in vivo. In outline: as §2
In data set [10] the test system is Rattus norvegicus. Briefly: Acute toxicity in albino Sprague-Dawley rat pilocarpine-induced status prevention model at 300 mg/kg, ip measured 2 hrs post pilocarpine challenge. It counts as organism-based. Details: dose 300 mg/kg, route intraperitoneal. Conditions: in vivo. In outline: as §1
In data set [11] the test system is Mus musculus. Briefly: Anticonvulsant activity in albino CF-1 mouse assessed as protection against 6 Hz psychomotor seizure at 100 mg/kg, ip after 2 hrs by minimal clonic seizure test. It counts as functional. As to conditions: route intraperitoneal. An outline of the steps: (§3)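 Male CF-1 albino mice (18–25 g) given compound i.p., suspended in 0.5% methyl cellulose, 100 mg/kg in screen. Four mice per time point challenged at 0.25, 0.5, 1.0, 2.0 and 4.0 h via corneal electrodes (32 mA, 3 s, 6 Hz). Protection = absence of psychomotor seizure (minimal clonic phase, automatistic behaviours). Scored as animals protected/tested.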

The test system of data set [12] is Rattus norvegicus. Nature of the data set: Acute toxicity in albino Sprague-Dawley rat pilocarpine-induced status prevention model at 600 mg/kg, ip measured 0.5 hrs post pilocarpine challenge. The class given is organism-based. Details: dose 600 mg/kg, route intraperitoneal. Conditions: in vivo. In outline: as §1
Data set [13] concerns Mus musculus. Briefly: Anticonvulsant activity in albino CF-1 mouse assessed as protection against 6 Hz psychomotor seizure at 100 mg/kg, ip after 0.5 hrs by minimal clonic seizure test. The class given is functional. As to conditions: route intraperitoneal. In outline:
as §3

The test system of data set [14] is Rattus norvegicus. Nature of the data set: Acute toxicity in albino Sprague-Dawley rat pilocarpine-induced status prevention model at 600 mg/kg, ip measured 2 hrs post pilocarpine challenge. It counts as organism-based. Details: dose 600 mg/kg, route intraperitoneal. As to conditions: in vivo. In outline: as §1
The subject of data set [15] is Rattus norvegicus. Nature of the data set: Acute toxicity in albino Sprague-Dawley rat pilocarpine-induced status prevention model at 100 mg/kg, ip measured 0.25 hrs post pilocarpine challenge. The class given is organism-based. Details: dose 100 mg/kg, route intraperitoneal. As to conditions: in vivo. In outline:
as §1

Data set [16] deals with Mus musculus. Briefly: Anticonvulsant activity in albino CF-1 mouse assessed as protection against 6 Hz psychomotor seizure at 100 mg/kg, ip after 0.25 hrs by minimal clonic seizure test. It counts as functional. An outline of the steps: as §3
Data set [17] relates to Rattus norvegicus. Nature of the data set: Acute toxicity in albino Sprague-Dawley rat pilocarpine-induced status prevention model at 100 mg/kg, ip measured 2 hrs post pilocarpine challenge. It counts as organism-based. Details: dose 100 mg/kg, route intraperitoneal. As to conditions: in vivo. In outline:
as §1

Data set [18] has as its system Rattus norvegicus. Briefly: Acute toxicity in albino Sprague-Dawley rat pilocarpine-induced status prevention model at 300 mg/kg, ip measured 0.5 hrs post pilocarpine challenge. Details: dose 300 mg/kg, route intraperitoneal. The class given is organism-based. Conditions: in vivo. In outline:
as §1

Data set [19] concerns Rattus norvegicus. Nature of the data set: Acute toxicity in albino Sprague-Dawley rat pilocarpine-induced status prevention model at 600 mg/kg, ip measured 4 hrs post pilocarpine challenge. It counts as organism-based. Details: dose 600 mg/kg, route intraperitoneal. Conditions: in vivo. In outline:
as §1

Data set [20] has as its system Rattus norvegicus. Nature of the data set: Acute toxicity in albino Sprague-Dawley rat pilocarpine-induced status prevention model at 600 mg/kg, ip measured 0.25 hrs post pilocarpine challenge. The class given is organism-based. Details: dose 600 mg/kg, route intraperitoneal. Conditions: in vivo. In outline:
as §1

The test system of data set [21] is Mus musculus. Nature of the data set: Anticonvulsant activity in albino CF-1 mouse assessed as protection against 6 Hz psychomotor seizure at 100 mg/kg, ip after 4 hrs by minimal clonic seizure test. It counts as functional, organism-based. Details: dose 100 mg/kg. An outline of the steps:
as §3

For data set [22], the system named is Rattus norvegicus. Briefly: Acute toxicity in albino Sprague-Dawley rat pilocarpine-induced status prevention model at 100 mg/kg, ip measured 0.5 hrs post pilocarpine challenge. It counts as organism-based. Details: dose 100 mg/kg, route intraperitoneal. Conditions: in vivo. In outline:
as §1

Data set [23] relates to Mus musculus. Nature of the data set: Anticonvulsant activity in albino CF-1 mouse assessed as protection against 6 Hz psychomotor seizure at 100 mg/kg, ip after 1 hr by minimal clonic seizure test. The class given is functional. Conditions: route intraperitoneal. In outline:
as §3

Each structure is given as a SMILES string. Calls of active or inactive are those of the source. The rule behind the calls is not given here.

What is called logP is the decadic logarithm of the partition coefficient of the neutral form, usually between octanol and water. A higher logP goes with a more lipophilic compound. As for `Cc1cc(Oc2ccc(/C=N/NC(=S)Nc3ccc(Br)cc3)cc2)ccc1Cl`, the Activity result with Rattus norvegicus [1], with Rattus norvegicus [2], with Rattus norvegicus [3], in the data set with Mus musculus [4], in the data set on Rattus norvegicus [5] and with Rattus norvegicus [6] was “Non-toxic” throughout. For the same compound, the Activity result is on record as “Non-toxic” in the data set with Rattus norvegicus [7]; “Non-toxic” in the data set on Mus musculus [9]; “Non-toxic” in the data set on Rattus norvegicus [10]; 50% in the data set with Mus musculus [11]; “Non-toxic” in the data set with Rattus norvegicus [12]; 75% in the data set on Mus musculus [13]. The Activity entry in the data set with Rattus norvegicus [14], with Rattus norvegicus [15], in the data set on Rattus norvegicus [17], with Rattus norvegicus [18], in the data set on Rattus norvegicus [19] and in the data set on Rattus norvegicus [20] was “Non-toxic” each time. Besides, the Activity result is “Non-toxic” with Rattus norvegicus [22] and 50% with Mus musculus [23]. In [8], this compound displayed a logP at 24 h of 7.89. In addition, the outcome in the data set on Mus musculus [16] was Active. Besides, the result with Mus musculus [21] was inactive.

The record behind these values is ChEMBL document CHEMBL1932946, “Design, synthesis and anticonvulsant evaluation of novel N-(4-substituted phenyl)-2-[4-(substituted) benzylidene]-hydrazinecarbothio amides” (Eur J Med Chem, 2012).
